Results reported in ChEMBL document CHEMBL5223168, “Using Imidazo[2,1-b][1,3,4]thiadiazol Skeleton to Design and Synthesize Novel MNK Inhibitors” (ACS Med Chem Lett, 2023).
Activity calls are given as the source filed them. No cut-off for these calls is given here.

Columns and labels:
MEF = assay: Inhibition of MNK in MNK1 knockout mouse MEF cells assessed as inhibition of eIF4E phosphorylation at 1 uM incubated for 2 hrs by Western blot analysis; type: cell-based
Outline: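 MEFs lacking MNK1 or MNK2 (wild-type for comparison) treated 2 h at indicated concentrations; lysates immunoblotted for p-eIF4E, which reflects the remaining MNK isoform; quantified from three independent experiments, SEM.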

[1] = system: MAP kinase-interacting kinase MNK1/2 (Homo sapiens); assay: Inhibition of MNK in human U-937 cells assessed as inhibition of eIF4E phosphorylation at 10 uM incubated for 2 hrs by Western blot analysis
[2] = target: T1, MAP kinase-interacting serine/threonine-protein kinase 1 (Homo sapiens, UniProt Q9BUB5); assay: Inhibition of MNK1 (unknown origin) incubated for 60 mins using CREB as substrate in presence of ATP by LANCE Ultra kinase assay
Target sequence in this assay (Q9BUB5 whole entry): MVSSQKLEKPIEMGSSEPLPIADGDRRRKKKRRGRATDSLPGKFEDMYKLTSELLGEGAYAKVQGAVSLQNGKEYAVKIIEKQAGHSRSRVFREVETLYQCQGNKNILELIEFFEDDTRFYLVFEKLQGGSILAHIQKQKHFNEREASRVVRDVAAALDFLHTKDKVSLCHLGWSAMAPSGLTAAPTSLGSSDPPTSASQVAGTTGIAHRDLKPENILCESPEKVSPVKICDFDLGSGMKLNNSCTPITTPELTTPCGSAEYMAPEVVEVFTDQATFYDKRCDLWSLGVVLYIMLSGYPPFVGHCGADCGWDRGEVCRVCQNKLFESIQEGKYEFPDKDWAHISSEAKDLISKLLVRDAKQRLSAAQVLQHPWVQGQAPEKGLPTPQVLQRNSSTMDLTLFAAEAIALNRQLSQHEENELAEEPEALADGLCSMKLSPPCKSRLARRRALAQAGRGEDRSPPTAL

mTORC1 (Homo sapiens) [3] = target: T2, mTORC1 (Homo sapiens) (UniProt P42345+Q8N122+Q9BVC4); assay: Inhibition of mTORC1 in human LNCaP C4-2B cells assessed as inhibition of phosphorylation of rpS6 at Ser240/244 at 5 uM incubated for 2 hrs by Western blot analysis; type: cell-based
Outline: (§1)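 C4-2B prostate cancer cells treated with inhibitor; lysates probed by Western blot for p-eIF4E, p-S6K (Thr389), p-rpS6 (Ser240/244) and p-AKT (Ser473).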

MDA-MB-231 [4] = assay: Downregulation of MMP-3 in human MDA-MB-231 cells at 5 uM incubated for 24 hrs by Western blot anlaysis; type: functional, cell-based
Outline: (§2)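 A549 and MDA-MB-231 cells treated 24 h with 5 μM; lysates resolved by SDS-PAGE and immunoblotted for cyclin B1, cyclin D3 and MMP-3.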

mTORC1 (Homo sapiens) [5] = target: T2, mTORC1 (Homo sapiens); assay: Inhibition of mTORC1 in human LNCaP C4-2B cells assessed as inhibition of phosphorylation of S6K at Thr389 at 5 uM incubated for 2 hrs by Western blot analysis; type: cell-based; outline: as §1
[6] = system: MAP kinase-interacting kinase MNK1/2 (Homo sapiens); assay: Inhibition of MNK in human A549 cells assessed as reduction in TNF-alpha level at 1 to 10 uM incubated for 48 hrs by ELISA; settings: dose 1-10 µM
MDA-MB-231 [7] = assay: Antimigratory activity against human MDA-MB-231 cells assessed as inhibition of cell migration at 5 uM and measured upto 24 hrs by scratch wound healing assay; type: functional, cell-based
Outline: (§3)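 Scratch wound-healing: A549 or MDA-MB-231 monolayers wounded, then exposed to 5 μM compound or DMSO; wound imaged at 6 and 24 h; percentage change in wound area quantified by image analysis at each time point.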

[8] = Tmax in mouse at 25 mg/kg, iv and measured upto 24 hrs; type: ADME, organism-based; settings: in vivo
MDA-MB-231 [9] = assay: Induction of cell cycle arrest in human MDA-MB-231 cells assessed as decrease in cyclin B1 level at 5 uM incubated for 24 hrs by Western blot analysis; type: functional, cell-based; outline: as §2
[10] = target: T1, MAP kinase-interacting serine/threonine-protein kinase 1; assay: Inhibition of MNK1 (unknown origin) at 3 uM in presence of ATP by kinase assay
Outline: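 Single-point kinase profiling: inhibitor tested at 3 μM against a panel of 60 kinases from different families, activity presented as heatmap.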
Target sequence in this assay (Q9BUB5 whole entry, looked up): as the sequence (Q9BUB5 whole entry) above

[11] = system: MAP kinase-interacting kinase MNK1/2 (Homo sapiens); assay: Inhibition of MNK in human NCI-H1299 cells assessed as inhibition of eIF4E phosphorylation at 3 uM incubated for 2 hrs by Western blot analysis
MDA-MB-231 [12] = assay: Inhibition of colony formation in human MDA-MB-231 cells at 1 to 5 uM measured after 10 days by crystal violet staining based clonogenic assay; type: functional, cell-based; settings: dose 1-5 µM, time 10.0 day
Outline: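 Clonogenic assay over 10 days; cells treated with DMSO vehicle or compound at indicated concentrations, plates scanned and colonies quantified from three independent experiments.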

A549 [13] = assay: Induction of cell cycle arrest in human A549 cells assessed as accumulation of cells at S phase at 5 uM incubated for 20 hrs by propidium iodide staining based flow cytometry (Rvb=13.6%); type: functional
[14] = target: Eukaryotic translation initiation factor 4E (Homo sapiens) (UniProt P06730); assay: Inhibition of eIF4E phosphorylation in human MDA-MB-231 cells at 5 uM and measured upto 96 hrs by Western blot analysis; type: cell-based
Outline: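 Cells maintained with compound at 5 μM for up to 6 days for cell counts; eIF4E phosphorylation followed by immunoblot for up to 96 h.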

[15] = target: Mitogen-activated protein kinase 9 (Homo sapiens) (UniProt P45984); assay: Inhibition of JNK2 (unknown origin) at 3 uM in presence of ATP by kinase assay
A549 [16] = assay: Antiproliferative activity against human A549 cells assessed as reduction in cell viability at 5 uM incubated upto 6 days by trypan blue assay; type: functional, cell-based; settings: time <= 6.0 day
Outline: (§4)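 A549 or MDA-MB-231 cells cultured with 5 μM compound for up to 6 days; cell number counted over time; p-eIF4E followed by immunoblot up to 96 h.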

A549 [17] = assay: Induction of cell cycle arrest in human A549 cells assessed as accumulation of cells at G0/G1 phase at 5 uM incubated for 20 hrs by propidium iodide staining based flow cytometry (Rvb=70.9%); type: functional
[18] = system: MAP kinase-interacting kinase MNK1/2 (Homo sapiens); assay: Inhibition of MNK in human PC-3 cells assessed as inhibition of eIF4E phosphorylation at 3 uM incubated for 2 hrs by Western blot analysis
[19] = system: MAP kinase-interacting kinase MNK1/2 (Homo sapiens); assay: Inhibition of MNK in human A549 cells assessed as inhibition of eIF4E phosphorylation at 3 uM incubated for 2 hrs by Western blot analysis
[20] = Apparent volume of distribution in mouse at 25 mg/kg, iv and measured upto 24 hrs; type: ADME, organism-based; settings: in vivo, read-out: Vz
A549 [21] = assay: Induction of cell cycle arrest in human A549 cells assessed as accumulation of cells at G2/M phase at 5 uM incubated for 20 hrs by propidium iodide staining based flow cytometry (Rvb=15.5%); type: functional
A549 [22] = assay: Antimigratory activity against human A549 cells assessed as inhibition of cell migration at 5 uM and measured upto 24 hrs by scratch wound healing assay; type: functional, cell-based; outline: as §3
A549 [23] = assay: Downregulation of MMP-3 in human A549 cells at 5 uM incubated for 24 hrs by Western blot anlaysis; type: functional, cell-based; outline: as §2
[24] = Cmax in mouse at 50 mg/kg, po and measured upto 24 hrs; type: ADME, organism-based; set-up: dose 50 mg/kg, time < 24 hrs, route po; settings: in vivo
[25] = system: MAP kinase-interacting kinase MNK1/2 (Homo sapiens); assay: Inhibition of MNK in human MDA-MB-231 cells assessed as inhibition of eIF4E phosphorylation at 3 uM incubated for 2 hrs by Western blot analysis
[26] = Half life in mouse at 50 mg/kg, po and measured upto 24 hrs; type: ADME, organism-based; settings: in vivo
MDA-MB-231 [27] = assay: Antiproliferative activity against human MDA-MB-231 cells assessed as reduction in cell viability at 5 uM incubated upto 6 days by trypan blue assay; type: functional, cell-based; settings: time <= 6.0 day; outline: as §4

T2 sequence (Q8N122 whole entry, looked up, other chains not shown): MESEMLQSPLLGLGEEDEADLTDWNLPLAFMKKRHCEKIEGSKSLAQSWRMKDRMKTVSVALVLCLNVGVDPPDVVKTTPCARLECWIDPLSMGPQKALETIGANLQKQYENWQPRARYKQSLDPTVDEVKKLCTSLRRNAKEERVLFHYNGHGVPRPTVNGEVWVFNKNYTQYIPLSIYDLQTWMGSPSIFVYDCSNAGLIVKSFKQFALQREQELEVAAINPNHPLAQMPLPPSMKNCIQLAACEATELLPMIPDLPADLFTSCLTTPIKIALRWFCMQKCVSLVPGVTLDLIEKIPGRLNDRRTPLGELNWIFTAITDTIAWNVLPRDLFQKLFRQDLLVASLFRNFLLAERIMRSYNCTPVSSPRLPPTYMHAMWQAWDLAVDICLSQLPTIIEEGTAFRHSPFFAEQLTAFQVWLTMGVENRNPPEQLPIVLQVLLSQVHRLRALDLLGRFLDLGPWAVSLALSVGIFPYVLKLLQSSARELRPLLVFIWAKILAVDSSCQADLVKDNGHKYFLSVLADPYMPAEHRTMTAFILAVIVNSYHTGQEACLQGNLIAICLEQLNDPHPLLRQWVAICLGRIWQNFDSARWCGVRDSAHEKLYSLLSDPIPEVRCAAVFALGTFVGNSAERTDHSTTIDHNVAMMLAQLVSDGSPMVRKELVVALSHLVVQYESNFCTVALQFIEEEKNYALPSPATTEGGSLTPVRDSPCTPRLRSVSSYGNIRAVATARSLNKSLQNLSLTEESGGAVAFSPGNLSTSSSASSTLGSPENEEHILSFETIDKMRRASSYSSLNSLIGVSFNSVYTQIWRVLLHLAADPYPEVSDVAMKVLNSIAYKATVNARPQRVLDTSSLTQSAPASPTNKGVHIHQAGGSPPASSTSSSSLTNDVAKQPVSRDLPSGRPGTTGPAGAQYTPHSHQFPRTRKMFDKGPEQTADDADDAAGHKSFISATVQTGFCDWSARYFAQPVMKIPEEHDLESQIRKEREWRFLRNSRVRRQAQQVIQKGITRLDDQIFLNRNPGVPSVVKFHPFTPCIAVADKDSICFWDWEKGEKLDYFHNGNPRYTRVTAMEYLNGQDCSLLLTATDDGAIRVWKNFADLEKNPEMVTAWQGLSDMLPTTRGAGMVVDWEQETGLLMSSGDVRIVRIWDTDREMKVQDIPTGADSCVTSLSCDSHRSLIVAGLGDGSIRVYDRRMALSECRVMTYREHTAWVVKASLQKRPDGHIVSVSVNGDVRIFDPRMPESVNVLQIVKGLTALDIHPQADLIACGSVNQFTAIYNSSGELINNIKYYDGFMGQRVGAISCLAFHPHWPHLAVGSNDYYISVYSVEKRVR
T2 sequence (Q9BVC4 whole entry, looked up, other chains not shown): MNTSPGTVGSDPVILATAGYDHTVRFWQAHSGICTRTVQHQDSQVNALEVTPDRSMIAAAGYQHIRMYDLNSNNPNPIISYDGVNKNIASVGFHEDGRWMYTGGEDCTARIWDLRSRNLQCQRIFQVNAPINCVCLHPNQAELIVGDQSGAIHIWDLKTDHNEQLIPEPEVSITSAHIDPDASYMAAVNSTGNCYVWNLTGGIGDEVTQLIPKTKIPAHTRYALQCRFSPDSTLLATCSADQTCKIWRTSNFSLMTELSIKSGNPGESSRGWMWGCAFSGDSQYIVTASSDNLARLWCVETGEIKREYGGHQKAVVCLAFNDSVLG
Eukaryotic translation initiation factor 4E (Homo sapiens), sequence (P06730 whole entry): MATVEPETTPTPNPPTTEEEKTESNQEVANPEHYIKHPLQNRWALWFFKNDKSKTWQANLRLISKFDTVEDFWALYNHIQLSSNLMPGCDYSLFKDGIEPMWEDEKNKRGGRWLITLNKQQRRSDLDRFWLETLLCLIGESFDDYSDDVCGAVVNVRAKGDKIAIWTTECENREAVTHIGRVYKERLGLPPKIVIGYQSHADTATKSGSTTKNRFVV
Mitogen-activated protein kinase 9 (Homo sapiens), sequence (P45984 whole entry, looked up): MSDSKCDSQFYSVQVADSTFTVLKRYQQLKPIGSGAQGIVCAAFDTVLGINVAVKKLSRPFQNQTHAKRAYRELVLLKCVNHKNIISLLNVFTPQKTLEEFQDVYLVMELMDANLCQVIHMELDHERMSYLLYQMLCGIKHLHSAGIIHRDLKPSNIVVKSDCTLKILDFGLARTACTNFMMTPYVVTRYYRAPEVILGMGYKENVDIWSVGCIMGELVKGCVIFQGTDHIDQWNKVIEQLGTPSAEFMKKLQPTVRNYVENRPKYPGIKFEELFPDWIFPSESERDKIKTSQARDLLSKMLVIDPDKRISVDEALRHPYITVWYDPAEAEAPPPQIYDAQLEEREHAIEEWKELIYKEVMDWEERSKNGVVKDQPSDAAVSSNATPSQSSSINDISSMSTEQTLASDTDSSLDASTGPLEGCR

inhibition [1]: Active
IC50 [2]: 11.5 nM
inhibition (mTORC1 (Homo sapiens) [3]): inactive
inhibition (mTORC1 (Homo sapiens) [5]): inactive
inhibition [6]: Active
Tmax [8]: 4.8 min
inhibition [10]: 100%
inhibition [11]: Active
inhibition [14]: Active
inhibition [15]: Active
inhibition [18]: Active
inhibition [19]: Active
Vd [20]: 1.52 L/kg
Cmax [24]: 17200 ng/mL
inhibition [25]: Active
half-life [26]: 4.42 h
SMILES: CN1CCN(C(=O)c2ccc(-c3nn4c(-c5ccc(C#N)cc5)cnc4s3)cc2)CC1
inhibition (MEF): Active
Activity (MDA-MB-231 [4]): Active
Activity (MDA-MB-231 [7]): Active
Activity (MDA-MB-231 [9]): Active
inhibition (MDA-MB-231 [12]): Dose-Dependent Effect
Activity (A549 [13]): 3.3%
Activity (A549 [16]): Active
Activity (A549 [17]): 91.4%
Activity (A549 [21]): 3.3%
Activity (A549 [22]): Active
Activity (A549 [23]): Active
Activity (MDA-MB-231 [27]): Active
